Series [1] deals with Tumour. The series is described as follows: Drug uptake in tumor of human LNCAP cells xenografted NCR nu/nu mouse at 0.19 to 0.36 MBq, iv at 6 hrs. The series is classed as ADME, organism-based, Neoplasm. The note with it: in vivo. In outline: (§1)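 NCr nu/nu male mice carrying subcutaneous right-flank LNCaP xenografts (2 × 10^6 cells in Matrigel:DPBS), used 4–7 weeks after inoculation. Tail-vein injection of 0.19–0.36 MBq 125I tracer in 0.9% saline. Killed at 1 and 6 h; tissues collected and counted, expressed as %ID/g ± SEM. Group sizes n = 2–3.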

Series [2] has as its system Kidney. The series is described as follows: Drug uptake in kidney of human LNCAP cells xenografted NCR nu/nu mouse at 0.19 to 0.36 MBq, iv at 1 hr. It is filed as ADME, organism-based. The note with it: in vivo. In outline: as §1
(Xenograft models place foreign cells or tissue in a host animal.)

Series [3] deals with Kidney. The series is described as follows: Drug uptake in kidney of human LNCAP cells xenografted NCR nu/nu mouse at 0.19 to 0.36 MBq, iv at 6 hrs. It is filed as ADME, organism-based. The settings on record: in vivo. In outline:
as §1

Series [4] concerns Tumour. The series is described as follows: Drug uptake in tumor of human LNCAP cells xenografted NCR nu/nu mouse at 0.19 to 0.36 MBq, iv at 1 hr. It is filed as ADME, organism-based, Neoplasm. The settings on record: in vivo. In outline:
as §1

A short description of series [5]: Drug uptake in small intestine of human LNCAP cells xenografted NCR nu/nu mouse at 0.19 to 0.36 MBq, iv at 6 hrs. It is filed as ADME, organism-based. The note with it: in vivo. In outline: as §1
A short description of series [6]: Drug uptake in gall bladder of human LNCAP cells xenografted NCR nu/nu mouse at 0.19 to 0.36 MBq, iv at 1 hr. The series is classed as ADME, organism-based. The note with it: in vivo. In outline:
as §1

Series [7] in a line: Drug uptake in gall bladder of human LNCAP cells xenografted NCR nu/nu mouse at 0.19 to 0.36 MBq, iv at 6 hrs. It is filed as ADME, organism-based. In outline:
as §1

A short description of series [8]: Ratio of drug level in tumor to blood in human LNCAP cells xenografted NCR nu/nu mouse at 0.19 to 0.36 MBq, iv at 1 hr. It is filed as ADME, organism-based. In outline: as §1
Series [9] in a line: Drug uptake in small intestine of human LNCAP cells xenografted NCR nu/nu mouse at 0.19 to 0.36 MBq, iv at 1 hr. The series is classed as ADME, organism-based. The settings on record: in vivo. In outline:
as §1

For series [10], the system named is Blood. The series is described as follows: Drug uptake in blood of human LNCAP cells xenografted NCR nu/nu mouse at 0.19 to 0.36 MBq, iv at 1 hr. It is filed as ADME, organism-based. The settings on record: in vivo. In outline:
as §1

The nature of series [11]: Ratio of drug level in tumor to blood in human LNCAP cells xenografted NCR nu/nu mouse at 0.19 to 0.36 MBq, iv at 6 hrs. It is filed as ADME, organism-based. In outline: as §1
Series [12] deals with LNCaP. The series is described as follows: Drug internalization in PSMA expressing human LNCAP cells at 5 nM incubated for 2 hrs at 37 degC measured for 10 mins by gamma counting analysis. It is filed as ADME, cell-based. The settings on record: 0.005 µM.
For series [13], the system named is LNCaP. The series is described as follows: Drug internalization in PSMA expressing human LNCAP cells at 5 nM incubated for 2 hrs at 4 degC measured for 10 mins by gamma counting analysis. It is filed as ADME, cell-based. The note with it: 0.005 µM.
In series [14] the test system is LNCaP. The series is described as follows: Drug internalization in PSMA expressing human LNCAP cells at 10 nM incubated for 2 hrs at 37 degC measured for 10 mins by gamma counting analysis. It is filed as ADME, cell-based. The settings on record: 0.01 µM.
Series [15] is described as follows: Drug uptake in thyroid gland of human LNCAP cells xenografted NCR nu/nu mouse at 0.19 to 0.36 MBq, iv at 1 to 6 hrs. It is filed as ADME, organism-based. The settings on record: in vivo. In outline: as §1
Series [16] can be described thus: Chemical stability in solid state at -10 degC. It is filed as physicochemical.
The nature of series [17]: Stability of compound in saline up to 48 hrs. It is filed as physicochemical. The note with it: buffer.
Series [18] deals with LNCaP. The series is described as follows: Drug internalization in PSMA expressing human LNCAP cells at 10 nM incubated for 2 hrs at 4 degC measured for 10 mins by gamma counting analysis. It is filed as ADME, cell-based. The note with it: 0.01 µM.

One may read the Kp as tissue or fluid exposure divided by exposure in the circulation. For the compound `O=C(O)CC[C@H](NC(=O)N[C@@H](CCCCNC(=O)Cn1nnc([125I])c1CNc1ccc([N+](=O)[O-])cc1[N+](=O)[O-])C(=O)O)C(=O)O`, the Drug uptake stood at 9.8 % ID/g in series [1]; 68.35 % ID/g in series [2]; 66.46 % ID/g in series [3]; 12.21 % ID/g in [4]; 2.18 % ID/g in series [5]; 92.46 % ID/g in series [6]. For the same compound, the Drug uptake is 47.37 % ID/g in series [9] and 0.36 % ID/g in series [10]. The tissue uptake at 6 h in [7] (NCR nu/nu, gall bladder, read-out: Drug uptake) was found to be 7.89 %ID/g. In addition, the Kp at 1 h in [8] turned out to be 35. In addition, the Kp at 6 h in series [11] is 59.

Consider `O=C(O)CC[C@H](NC(=O)N[C@@H](CCCCNC(=O)Cn1cc([125I])nn1)C(=O)O)C(=O)O`, for which the Drug uptake result is “Active” in series [12] and “Not Active” in series [13].

As for `O=C(O)CC[C@H](NC(=O)N[C@@H](CCCCNC(=O)Cn1nnc(COCCOCCOCCOCCOCCOCCOCCOCCNc2ccc([N+](=O)[O-])cc2[N+](=O)[O-])c1[125I])C(=O)O)C(=O)O`, the Drug uptake entry in [14] is “Active”; in series [1], 3.24 % ID/g; in series [15], “Active”; in series [4], 3.01 % ID/g; in [18], “Not Active”; in series [6] it was “Active”. Besides, in [7] (in vivo, 6 h), the Drug uptake result is given as “Not Active”. Besides, the values for the Stability in series [16] and in series [17] were 3 weeks and “Stable”, respectively. Moreover, the Kp at 1 h in series [8] is 10. For the same compound, the Kp at 6 h in series [11] stood at 3.4.

The record behind these values is ChEMBL document CHEMBL3785062, “Preparation and Evaluation of Radiolabeled Antibody Recruiting Small Molecules That Target Prostate-Specific Membrane Antigen for Combined Radiotherapy and Immunotherapy” (J Med Chem, 2016).
